From PubChem BioAssay
T cruzi growth-1: inhibitors of T. cruzi proliferation; T. cruzi beta-gal in NIH3T3, GalScreen luminescence, 90 h; inhibition, % at 8.34 µM; 5.9% of 77,000 active;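 active = mean inhibition above about 93%, with at least 55% of replicates each passing it, limit read from the data, passing the limit was not always enough; inconclusive = only one of those two conditions holds; inactive = neither condition holds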
IDH1 R132H inh: inhibitors of human IDH1 R132H; O75874; IDH1 R132H reductase, diaphorase/resazurin fluorescence, 60 min; inhibition, % at 10 µM; 0.18% of 70,000 active; in the data active = inhibition above about 34%; inconclusive = no clear call, values can overlap the other calls; inactive = below about 11%
Target sequence (O75874 whole entry R132H): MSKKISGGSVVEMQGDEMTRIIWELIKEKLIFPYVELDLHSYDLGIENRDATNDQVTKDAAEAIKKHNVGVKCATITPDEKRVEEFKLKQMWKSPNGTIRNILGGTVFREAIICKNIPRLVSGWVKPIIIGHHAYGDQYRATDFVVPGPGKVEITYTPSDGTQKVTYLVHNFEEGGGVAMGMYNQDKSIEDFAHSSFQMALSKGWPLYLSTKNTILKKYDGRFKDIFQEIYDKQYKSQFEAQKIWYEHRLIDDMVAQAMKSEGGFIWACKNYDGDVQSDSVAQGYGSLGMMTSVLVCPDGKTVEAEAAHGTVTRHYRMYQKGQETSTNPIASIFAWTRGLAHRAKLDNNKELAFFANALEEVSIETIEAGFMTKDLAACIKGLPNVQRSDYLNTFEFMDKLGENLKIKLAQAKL
KDM4C inh: blocks human GASC-1 (KDM4C) demethylase activity; Q9H3R0; GST-KDM4C 2-372, H3K9me3 peptide, LANCE TR-FRET; inhibition, % at 12.5 µM; 0.15% of 96,000 active;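 active = mean replicate inhibition above about 25%, with at least 55% of replicates also reaching it, limit read from the data, passing the limit was not always enough; inconclusive = only one of those two conditions met; inactive = neither condition met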
Target sequence (Q9H3R0 2-372 limits assumed): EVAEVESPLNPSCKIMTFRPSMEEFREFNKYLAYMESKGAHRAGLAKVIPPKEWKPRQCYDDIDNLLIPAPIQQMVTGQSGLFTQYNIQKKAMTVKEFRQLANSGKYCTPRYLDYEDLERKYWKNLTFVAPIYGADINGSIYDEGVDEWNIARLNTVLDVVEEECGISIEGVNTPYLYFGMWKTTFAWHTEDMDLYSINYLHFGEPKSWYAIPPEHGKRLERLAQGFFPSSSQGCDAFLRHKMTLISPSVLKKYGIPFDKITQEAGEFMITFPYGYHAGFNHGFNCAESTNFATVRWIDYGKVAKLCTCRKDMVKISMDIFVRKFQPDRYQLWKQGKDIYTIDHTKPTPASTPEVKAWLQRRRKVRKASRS
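Material: GST-tagged GASC-1 (JMJD2C) catalytic fragment, aa 2-372. Input: enzyme final amount 10 nM. Medium: HEPES buffer, pH 7.5, plus ascorbate. Reagent: H3K9me3 peptide substrate, Fe(II), 2-oxoglutarate. Doses: single dose. Times: reaction 30 min RT, detection step 1 h RT. Measured by: LANCE TR-FRET. Evaluation: Fall in 671/618 emission ratio as inhibition.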
Pf Dd2 growth: P. falciparum Dd2 growth inhibition; SYBR Green, 72 h; hits give low values; activity change, % at 10 µM; 2.3% of 94,000 active; AID 1159554; in the data active = activity change below about -80%; inconclusive = no clear call, values can overlap the other calls
T cruzi growth-2: inhibitors of T. cruzi proliferation; shares compounds with T cruzi growth-1; T. cruzi beta-gal in NIH3T3, GalScreen luminescence, 90 h; inhibition, % at 8.35 µM; 72% of 5,600 active; AID 651739;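 active = mean replicate inhibition above about 95% and at least 55% of replicates individually reaching it, limit read from the data; inconclusive = only one of the two criteria is met; inactive = neither criterion is met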
T cruzi growth-3: inhibitors of T. cruzi proliferation | shares compounds with T cruzi growth-1 | T. cruzi beta-gal in NIH3T3, GalScreen luminescence, 90 h | inhibition, % at 2.09 µM | 21% of 5,600 active | AID 651740;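 active = mean inhibition above about 95%, with at least 55% of replicates also reaching it, limit read from the data; inconclusive = meets just one of the two conditions; inactive = meets neither condition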
3T3 cytotox: NIH/3T3 (mouse) viability loss | shares compounds with T cruzi growth-1 | NIH/3T3 viability, CellTiter-Glo ATP luminescence, 90 h | cytotoxicity (signal decrease), % at 8.35 µM | 14% of 5,600 active | AID 651742;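 active = mean signal decrease across replicates above about 35% based on untreated-well scatter, with enough replicates individually passing, limit read from the data; inconclusive = no rule stated though some were filed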
NIH3T3 tox 2: NIH/3T3 (mouse) viability loss; AID 651744; inhibition, % at 24.9 µM; shares compounds with T cruzi growth-1; 56% of 5,600 active; NIH/3T3 viability, CellTiter-Glo ATP luminescence, 90 h;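 active = mean loss of cell viability signal at or above a set limit, and enough replicates individually reaching it; inconclusive = meets only the mean limit or only the replicate share; inactive = meets neither condition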
Of the large screens only hits and unclear results are named; the others gave an inactive call (follow-up assays come after a bar, where shown). Hits are enriched below; roughly 5.8% of the tested compounds scored in any of these assays.

CCCN(C)C[C@@H]1Oc2cc(C#CCC(C)C)ccc2S(=O)(=O)N([C@@H](C)CO)C[C@@H]1C	T cruzi growth-1 108 | T cruzi growth-2 110 | T cruzi growth-3 110 | 3T3 cytotox inactive | NIH3T3 tox 2 104
C[C@@H]1CN([C@@H](C)CO)C(=O)c2c(c3ccccc3n2C)-c2ccccc2CO[C@@H]1CN(C)S(C)(=O)=O	none
COc1ccccc1CNCc1cccc(OC)c1OC	none (no result: T cruzi growth-1, KDM4C inh, Pf Dd2 growth)
N#C[C@@H]1[C@@H](c2ccc(C3=CCCCC3)cc2)[C@@H](CO)N1C(=O)NC1CCCCC1	T cruzi growth-1 98 (no result: IDH1 R132H inh) | T cruzi growth-2 104 | T cruzi growth-3 inactive | 3T3 cytotox 54 | NIH3T3 tox 2 64
C[C@@H]1CN([C@H](C)CO)C(=O)c2c(c3ccccc3n2C)-c2ccccc2CO[C@@H]1CN(C)S(=O)(=O)c1ccc(C#N)cc1	none
C[C@H](CO)N1C[C@H](C)[C@H](CN(C)Cc2ccncc2)Oc2c(NC(=O)c3ccncc3)cccc2C1=O	none
COc1cccc(S(=O)(=O)N2CCCCN3[C@H](CO)[C@@H](c4ccc(C#CC5CC5)cc4)[C@H]3C2)c1	T cruzi growth-1 104.1 (no result: IDH1 R132H inh) | T cruzi growth-2 98.0 | T cruzi growth-3 inactive | 3T3 cytotox 45.2 | NIH3T3 tox 2 104.7
Cc1ccccc1-c1ccc([C@H]2[C@H]3CN(C(=O)Nc4ccccc4)CCCCN3[C@H]2CO)cc1	T cruzi growth-1 118 (no result: IDH1 R132H inh) | T cruzi growth-2 112 | T cruzi growth-3 inactive | 3T3 cytotox inactive | NIH3T3 tox 2 34
COc1ccc(C#Cc2cnc3c(c2)C(=O)N([C@@H](C)CO)C[C@@H](C)[C@H](CN(C)CC2CCCC2)O3)cc1	T cruzi growth-1 111.4 (no result: KDM4C inh) | T cruzi growth-2 99.1 | T cruzi growth-3 inactive | 3T3 cytotox 117.7 | NIH3T3 tox 2 103.6
CN(C)CCCNc1ncnc2c1sc1nc(N3CCOCC3)c3c(c12)CCC3	none (no result: T cruzi growth-1, KDM4C inh, Pf Dd2 growth)
CC(Oc1ccc(F)cc1)C(=O)NCCN1CCOCC1 (configuration not stated)	none (no result: T cruzi growth-1, KDM4C inh, Pf Dd2 growth)
N#C[C@@H]1N[C@H](CO)[C@H]1c1ccc(C2=CCCC2)cc1	T cruzi growth-1 101 (no result: IDH1 R132H inh) | T cruzi growth-2 inactive | T cruzi growth-3 inactive | 3T3 cytotox inactive | NIH3T3 tox 2 inactive
NCCCN(Cc1ccco1)C1CCCC1	none (no result: T cruzi growth-1, KDM4C inh, Pf Dd2 growth)
Cc1cccc(-c2ccc([C@@H]3[C@H]4CN(CCC(F)(F)F)CCCCN4[C@H]3CO)cc2)c1	T cruzi growth-1 99 (no result: IDH1 R132H inh) | T cruzi growth-2 103 | T cruzi growth-3 inactive | 3T3 cytotox 41 | NIH3T3 tox 2 105
CN(C)C(=O)c1cccc(-c2ccc([C@H]3[C@@H](CO)N4CCCCN(C(=O)C5CCCC5)C[C@H]34)cc2)c1	T cruzi growth-1 102.6 (no result: IDH1 R132H inh, KDM4C inh) | T cruzi growth-2 98.2 | T cruzi growth-3 inactive | 3T3 cytotox inactive | NIH3T3 tox 2 inactive
Cc1cccc(C)c1NC(=O)CC(C(=O)O)N(C)C (configuration not stated)	none (no result: T cruzi growth-1, KDM4C inh, Pf Dd2 growth)
COc1cccc(-c2ccc3c(c2)O[C@H](CN(C)C(=O)C2CCCCC2)[C@@H](C)CN([C@@H](C)CO)S3(=O)=O)c1	T cruzi growth-1 97 (no result: IDH1 R132H inh) | T cruzi growth-2 111 | T cruzi growth-3 inactive | 3T3 cytotox inactive | NIH3T3 tox 2 76
COc1ccc(S(=O)(=O)Nc2ccc3c(c2)C(=O)N([C@@H](C)CO)C[C@@H](C)[C@H](CN(C)Cc2ccc4c(c2)OCO4)OCCCC[C@H](C)O3)cc1	T cruzi growth-1 100.0 | T cruzi growth-2 109.4 | T cruzi growth-3 inactive | 3T3 cytotox inactive | NIH3T3 tox 2 65.5
C[C@@H]1CCCCO[C@H](CN(C)Cc2ccc(C(F)(F)F)cc2)[C@@H](C)CN([C@H](C)CO)C(=O)c2cc(NS(=O)(=O)c3ccccc3)ccc2O1	T cruzi growth-1 inconclusive | T cruzi growth-2 97 | T cruzi growth-3 inactive | 3T3 cytotox inactive | NIH3T3 tox 2 50
N#C[C@@H]1[C@@H](c2ccc(C3=CCCCC3)cc2)[C@H](CO)N1C(=O)NC1CCCCC1	T cruzi growth-1 98 (no result: IDH1 R132H inh) | T cruzi growth-2 103 | T cruzi growth-3 inactive | 3T3 cytotox inactive | NIH3T3 tox 2 87
CC(C)CC#Cc1ccc2c(c1)O[C@H](CN(C)S(=O)(=O)c1ccc(F)cc1)[C@H](C)CN([C@H](C)CO)S2(=O)=O	none (no result: T cruzi growth-1)
C[C@H]1CN([C@@H](C)CO)C(=O)c2cc(NC(=O)CCCN(C)C)ccc2O[C@@H]1CN(C)S(C)(=O)=O	T cruzi growth-1 104 | T cruzi growth-2 inactive | T cruzi growth-3 inactive | 3T3 cytotox inactive | NIH3T3 tox 2 inactive
C[C@@H]1CCCCO[C@@H](CN(C)Cc2ccc3c(c2)OCO3)[C@H](C)CN([C@H](C)CO)C(=O)c2cc(NC(=O)Cc3ccccc3)ccc2O1	none (no result: IDH1 R132H inh)
C[C@H](CO)N1C[C@H](C)[C@H](CN(C)S(=O)(=O)c2ccccc2F)Oc2cc(-c3ccccc3)ccc2S1(=O)=O	T cruzi growth-1 120 | T cruzi growth-2 100 | T cruzi growth-3 inactive | 3T3 cytotox inconclusive | NIH3T3 tox 2 45
COc1ccc2c3c([nH]c2c1)[C@H](CO)N(C(=O)Cc1ccccn1)CC31CCN(Cc2ccccn2)CC1	none (no result: T cruzi growth-1, IDH1 R132H inh)
COc1ccc(C#Cc2ccc3c(c2)O[C@@H](CN(C)C(=O)NC2CCCCC2)[C@@H](C)CN([C@@H](C)CO)S3(=O)=O)cc1	T cruzi growth-1 inconclusive | T cruzi growth-2 inconclusive | T cruzi growth-3 114.2 | 3T3 cytotox inactive | NIH3T3 tox 2 inactive
CC(=O)N1CCCCN2[C@H](C1)[C@H](c1ccc(-c3ccc(C)cc3)cc1)[C@@H]2CO	T cruzi growth-1 100 (no result: IDH1 R132H inh) | T cruzi growth-2 106 | T cruzi growth-3 inactive | 3T3 cytotox inactive | NIH3T3 tox 2 29
CC(C)CC#Cc1ccc([C@@H]2[C@H](CO)N3CCCCN(C(=O)c4ccc5c(c4)OCO5)C[C@@H]23)cc1	T cruzi growth-1 106.2 (no result: IDH1 R132H inh) | T cruzi growth-2 103.6 | T cruzi growth-3 inactive | 3T3 cytotox inactive | NIH3T3 tox 2 104.9
CCCN1[C@@H]2c3ccc(-c4ccccc4)c(=O)n3C[C@@H]2[C@@H](CO)[C@@H]1C(=O)N[C@@H](C)c1ccccc1	none (no result: IDH1 R132H inh)
CC(Oc1ccc(Cl)cc1Cl)C(=O)Nc1cccc(Cl)c1N1CCOCC1 (configuration not stated)	none (no result: T cruzi growth-1, KDM4C inh, Pf Dd2 growth)
COc1ccc(C)cc1Nc1nc(N)nc(-c2oc3ccccc3c2C)n1	none (no result: T cruzi growth-1, KDM4C inh, Pf Dd2 growth)
OC[C@H]1[C@@H](c2ccc(-c3ccc(F)cc3)cc2)[C@H]2CN(CCC(F)(F)F)CCCCN21	T cruzi growth-1 102 (no result: IDH1 R132H inh) | T cruzi growth-2 103 | T cruzi growth-3 inactive | 3T3 cytotox 57 | NIH3T3 tox 2 105
O=C(C[C@@H]1CC[C@@H]2[C@H](COC[C@@H](O)CN2C(=O)Nc2ccc(Cl)c(Cl)c2)O1)NCc1ccccc1	none (no result: IDH1 R132H inh)
